Experimental findings from ChEMBL document CHEMBL1129419, “1-Aminocyclobutanecarboxylic acid derivatives as novel structural elements in bioactive peptides: application to tuftsin analogs” (J Med Chem, 1996) are described below.

A short description of data set [1]: Plasma half life of compound reported. It is filed as ADME, cell-free. Summed up: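 Peptide (0.5 mg) was incubated in 0.5 mL human serum at 37 °C. Aliquots were taken at 0-240 min, boiled at 90-95 °C for 5 min, diluted with water and centrifuged. Intact peptide was quantified by isocratic RP-HPLC at 220 nm, with peak area referenced to an internal serum peak and time 0 set at 100%. Half-life was read from the degradation time course.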

The nature of data set [2]: Compound was evaluated for the secretion of interleukin-6 (IL-6) by macrophages incubated in the presence of antigen Keyhole Limpet Hemocyanin (KLH) at concentration of 2 x 10E-7 M. It is filed as functional. An outline of the steps: (§1)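 Thioglycollate-elicited peritoneal macrophages from (BALB/c x C3H.eb)F1 mice (6-8 weeks), >90% pure, cultured at 10⁶/mL in DMEM for 48 h at 37 °C, 5% CO₂. Incubated 20 h in triplicate with KLH plus peptide (2 × 10^-7 to 2 × 10^-9 M). Pooled supernatants were assayed for IL-6 by B9 hybridoma proliferation ([³H]thymidine, 2-fold dilutions), giving arbitrary units with KLH alone set at 1000 units. Three experiments were averaged.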

Data set [3] in a line: Compound was evaluated for the secretion of interleukin-6 (IL-6) by macrophages incubated in the presence of antigen Keyhole Limpet Hemocyanin (KLH) at concentration of 2 x 10E-8 M. It is filed as functional. Summed up:
as §1

Data set [4] can be described thus: Compound was evaluated for the secretion of interleukin-6 (IL-6) by macrophages incubated in the presence of antigen Keyhole Limpet Hemocyanin (KLH) at concentration of 2 x 10E-9 M. It is filed as functional. An outline of the steps: as §1

Where a SMILES comes first, the peptide text is derived from it.

`C[C@@H](O)[C@H](N)C(=O)N[C@@H](CCCCN)C(=O)N1CCC[C@H]1C(=O)N[C@]1(C(=O)O)C[C@@H](CN=C(N)N)C1`: the half-life in data set [1] turned out to be 11 min.

`C[C@@H](O)[C@H](N)C(=O)N[C@]1(C(=O)N2CCC[C@H]2C(=O)N[C@@H](CCCN=C(N)N)C(=O)O)C[C@@H](CN)C1`: the Secretion is given as 68% in data set [2] and 54% in data set [3]. For `C[C@@H](O)[C@H](N)C(=O)NC1(C(=O)N2CCC[C@H]2C(=O)N[C@@H](CCCN=C(N)N)C(=O)O)CC(CCN)C1` (some centres undefined), in data set [1], the half-life amounted to 13 min. On to `NCCCC[C@H](NC(=O)[C@]1(N)C[C@H](CO)C1)C(=O)N1CCC[C@H]1C(=O)N[C@@H](CCCN=C(N)N)C(=O)O`, for which the Secretion was 125% in data set [2] and 29% in data set [3]. Take `C[C@@H](O)[C@H](N)C(=O)N[C@@H](CCCCN)C(=O)N1CCC[C@H]1C(=O)N[C@@H](CCCN=C(N)N)C(=O)O` (H-TKPR-OH): the values for the Secretion in data set [2], in data set [4] and in data set [3] were 78%, 32% and 42%, respectively. With `C[C@@H]1CC[C@]1(NC(=O)[C@H](CCCCN)NC(=O)[C@@H](N)[C@@H](C)O)C(=O)N[C@@H](CCCNC(=N)N)C(=O)O` (stereo in doubt; 27), the Secretion in data set [2] was 30%. With `C[C@@H]1CC[C@]1(NC(=O)[C@H](CCCCN)NC(=O)[C@@H](N)[C@@H](C)O)C(=O)N[C@@H](CCCNC(=N)N)C(=O)O` (stereo in doubt; 27a), the Secretion in data set [2] is reported as 141%; in data set [3] it was 95%. The compound also gave a half-life in data set [1] of 25 min. For the compound `C[C@@H]1CC[C@]1(NC(=O)[C@H](CCCCN)NC(=O)[C@@H](N)[C@@H](C)O)C(=O)N[C@@H](CCCNC(=N)N)C(=O)O` (stereo in doubt; 27b), the T1/2 in data set [1] is 15 min.

As a reminder, the half-life is the time needed for the level to fall by half in the phase considered. A lower half-life goes with fast loss.
